Compounds with a hit are over-represented: about 3.2% of the library has one in this group of screens.
NR2E3 ag-1: human photoreceptor-specific nuclear receptor agonism | Q9Y5X4 | CHO-S Gal4-NCOR/VP16-NR2E3 two-hybrid, luciferase | inhibition of corepressor binding, % at 3.98 µM | 360,000 compounds, 0.35% hits | AID 602229;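 active = inhibition above the mean of all tested compounds plus 3 SD, cut at about 70% in these data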;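 also: 0% = DMSO with NR2E3 transfected cells and 100% = cells lacking NR2E3 construct; higher means lower luciferase signal from less NR2E3 corepressor binding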
Target sequence (Q9Y5X4 whole entry, looked up, the tested form may be a part): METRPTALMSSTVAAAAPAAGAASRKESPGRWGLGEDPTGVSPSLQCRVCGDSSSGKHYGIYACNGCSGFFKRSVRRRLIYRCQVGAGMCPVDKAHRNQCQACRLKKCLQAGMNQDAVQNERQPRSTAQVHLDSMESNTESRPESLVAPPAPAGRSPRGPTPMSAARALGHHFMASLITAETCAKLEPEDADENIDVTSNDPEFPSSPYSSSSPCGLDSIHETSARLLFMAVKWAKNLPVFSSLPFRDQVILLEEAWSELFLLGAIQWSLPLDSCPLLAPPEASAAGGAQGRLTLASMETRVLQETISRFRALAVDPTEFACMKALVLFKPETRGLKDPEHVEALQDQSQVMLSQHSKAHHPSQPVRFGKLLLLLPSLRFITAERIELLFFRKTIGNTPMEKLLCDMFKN
DAX1 inh-1: blocks DAX1 repression of SF-1 activated StAR promoter. HEK293T StAR-luciferase reporter, SF-1/DAX-1 repression relief. inhibition, % at 6.8 µM. 370,000 compounds, 1.1% hits. AID 652010;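 active = inhibition above the mean over all tested compounds plus 3 SD, cut at about 3.6% in these data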;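 also: 0% = DAX-1 cells with DMSO and 100% = cells lacking DAX-1 with DMSO; higher inhibition means more luminescence from relief of DAX-1 repression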
DAX1 inh-2: inhibitors of human orphan nuclear receptor DAX1 (NR0B1) | HEK293 Gal4-DAX1 luciferase reporter, luminescence | inhibition, % at 6.75 µM | AID 504766 | P51843 | 340,000 compounds, 0.99% hits;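 active = inhibition above the mean over all tested compounds plus 3 SD, cut at about 4.2% in these data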;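 also: 0% = DAX1-transfected cells with DMSO and 100% = empty-vector control cells with DMSO; inhibition shows as a rise in luminescence from relieved DAX1 repression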
Target sequence (P51843 207-470 limits assumed): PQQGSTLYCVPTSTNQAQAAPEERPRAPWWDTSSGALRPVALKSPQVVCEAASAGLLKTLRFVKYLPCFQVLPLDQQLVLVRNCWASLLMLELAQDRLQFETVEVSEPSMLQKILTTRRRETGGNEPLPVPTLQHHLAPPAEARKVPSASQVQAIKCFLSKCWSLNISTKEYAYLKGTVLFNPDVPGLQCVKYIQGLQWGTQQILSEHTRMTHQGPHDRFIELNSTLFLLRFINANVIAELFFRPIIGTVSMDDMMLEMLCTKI
NR2E3 ag-2: agonists of human nuclear receptor NR2E3; Q9Y5X4; 320,000 compounds, 0.12% hits; inhibition of corepressor binding, % at 4.78 µM; GST-NR2E3/biotin-RetCOR TR-FRET, 1536-well;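 active = percent inhibition above the cutoff of mean plus 3 SD of all tested compounds, set per screening campaign, cut at about 20% in these data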;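 also: 0% = DMSO wells and 100% = biotin wells as full block of FRET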
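Material: NR2E3–RetCOR corepressor complex | Quantity: 1.35 nM GST-tagged NR2E3 final | Schedule: 5 h at 4 °C | Replication: Singlicate compound wells | Reagent: RetCOR corepressor, biotinylated, 7 nM | Controls: Biotin wells as high control, 0.6% DMSO wells as low control | Signal: TR-FRET, Eu(K)-anti-GST donor, streptavidin-D2 acceptor, ex 340, em 617/671 nm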
JMJD2C inh: blocks human GASC-1 demethylase activity. Q9H3R0. GST-JMJD2C(1-420) H3K9me3 demethylation, DELFIA europium. inhibition, % at 2.35 µM. 330,000 compounds, 0.069% hits. AID 2099;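 active = more than half of a compound's replicate wells show inhibition beyond 50%, single wells judged on their own value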;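 also: signal counts dimethyl H3K9 product captured on neutravidin plate; 0% = median of DMSO wells and 100% = 0.3 times that DMSO median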
SMARCA2 activ: SMARCA2 function activation, primary screen; MG213 cells, MMTV-luciferase reporter, dexamethasone, overnight; activation, % at 9.1 µM; 370,000 compounds, 1% hits; AID 652017; in the data active = activation above about 7.8%;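 also: 0% = vehicle wells and 100% = reference activator wells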
* marks the source's active call; other numbers are inactive results; x = no result shown.

SMILES	NR2E3 ag-1	DAX1 inh-1	DAX1 inh-2	NR2E3 ag-2	JMJD2C inh	SMARCA2 activ
CCOc1ncccc1C(=O)NCc1ccccc1Cl	-3	0	5.7*	0	-1	0
S=C(Nc1ccccc1)N1CCN(C/C=C/c2ccccc2)CC1	9	3.6*	-1	4	-4	-2
Cc1cc(NC(=O)CSc2nnc(-c3cccc(Cl)c3)o2)no1	-13	0	1	2	-5	0
Cc1cc(C)cc(N=C2NC(=O)/C(=C/c3cccs3)S2)c1	-4	-1	1	-1	0	2
CCn1c(COc2ccc(C)cc2)nnc1SCC(=O)c1ccc(-c2ccccc2)cc1	x	-3	x	x	x	-5
Fc1ccccc1-c1nc(-c2ccncc2)no1	-126	1	4.8*	2	-5	6
Cc1ccc(-c2onc3ccc(Br)cc23)cc1	-4	1	1	-4	-18	-2
CN(C)/C=N/c1sc2c(c1C#N)CCCC2	0	1	1	3	5	0
O=C(CSc1nnc(-c2cccnc2)n1C1CCCCC1)NC1CCCCCC1	x	0	x	x	x	2
CS(=O)(=O)N(CC(=O)N1CCCCC1)Cc1ccccc1	5	0	5.0*	-2	-1	-3
CSc1nc2ccc(NC(=O)c3ccc(Cl)s3)cc2s1	-17	4.1*	1	1	1	3
Cc1cccc(C(=O)N/N=C/C(C)Cc2ccc3c(c2)OCO3)c1 (stereo not drawn)	8	0	-1	-2	67*	-1
O=C(N/N=C/c1ccc([N+](=O)[O-])o1)C1CCCC1	-1	-6	-1	0	15	1
O=S1(=O)c2c(cccc2N2CCC[C@H]2CO)O[C@H]2CCN1C2	x	-1	x	x	x	-2
CN(C)CCCNc1oc(-c2ccccc2)nc1C#N	-10	0	1	1	-4	0
Oc1ccccc1-c1csc(-c2ccccc2)n1	-77	2	4.9*	6	-13	2
COc1ccc(-c2cnn3c4c(c(C)nc23)CCN4C2CCCC2)cc1OC	-1	0	5.9*	0	4	-4
O=C(Cc1ccc(Cl)cc1)c1ccc(O)cc1	-124	1	4.9*	-6	-3	5
Cc1ccccc1Cn1c(=O)n(Cc2ccco2)c(=O)c2ccccc21	4	-1	4.5*	-2	10	0
COC(=O)C1CN(CC(C)C)CCS(=O)(=O)N1Cc1cccc(Cl)c1 (stereo not drawn)	x	0	x	x	x	-2
COc1ccccc1-c1csc2ncnc(Sc3nnnn3C)c12	-9	-1	0	2	1	0
CC(C)Cc1ccc(/C=C/C(=O)N2CCCCC2)cc1	-133	4.5*	3	8	6	5
COC(=O)[C@H](C)NC(=O)C(Cc1ccc2c(c1)OCO2)NC(C)=O (stereo partly drawn)	x	0	x	x	x	2
Nn1c(SCc2cccc3ccccc23)nnc1-c1cc(-c2ccc(Cl)cc2)n[nH]1	x	-1	x	x	x	-7
COc1cc(SC)ccc1C(=O)OCC(=O)NCC(C)C	11	1	4.3*	0	5	1
SMILES	NR2E3 ag-1	DAX1 inh-1	DAX1 inh-2	NR2E3 ag-2	JMJD2C inh	SMARCA2 activ
CSc1cccc(NC(=O)C(=O)NCc2ccccc2)c1	3	0	x	4	0	1
Cc1ccc(Cn2cc(CN3[C@@H](CC(C)C)COc4cc(Br)ccc4S3(=O)=O)nn2)cc1	x	0	x	x	x	0
Cc1ccnc(NC(=S)NC(=O)c2cccs2)c1	-92	4.3*	4	1	-4	4
CCn1c(C)nc2cc(C(=O)NNC(=S)Nc3ccc(Cl)cc3)ccc21	-8	1	1	1	13	-3
NS(=O)(=O)c1cccc(NC(=O)Cn2cnc3ccccc3c2=O)c1	4	0	0	4	-4	1
Cc1ccnc(NC(=O)CNC(=O)c2cccs2)c1	-14	0	4	0	0	-1
Cc1c(-c2ccccn2)c(=O)[nH]n1-c1ccc(F)cc1	-132	4.2*	2	1	0	1
CCn1c(=O)c2c(nc3n2CCS3)n(C)c1=O	-14	1	1	2	14	3
CCOC(=O)C1=NOC(C(C)=O)(C(=O)NC2CCCC2)C1 (stereo not drawn)	x	1	x	x	x	6
CCN(CC)C(=O)c1ccc(C(CCOC(=O)Oc2ccccc2)c2ccc(OC)cc2)cc1 (stereo not drawn)	x	-1	x	x	x	0
CC1CC(O)C(C)CN1 (stereo not drawn)	-8	0	5.4*	x	-11	-2
COc1ccccc1CC(=O)NCC(c1ccco1)N1CCCCC1 (stereo not drawn)	-6	1	4.6*	-3	7	-3
O=c1oc2ccccc2cc1-c1nnc(NCc2ccco2)s1	-96	3.9*	2	3	-4	7
Cc1ccccc1OCc1nnc2n1CC(C)S2 (stereo not drawn)	-16	-1	4.6*	0	-5	2
COc1ccc(CCn2c(-c3ccc(C(C)(C)C)cc3)n[nH]c2=S)cc1OC	-5	-1	1	5	x	7.9*
COC(=O)[C@]12C[C@H](CC(=O)NCc3cccc4ccccc34)C(=O)N(Cc3cccc4ccccc34)C1=C[C@H](C1CCCC1)O[C@@H]2C	x	-1	x	x	x	-3
N#Cc1ccc(/C=C2\CC3(OC(=O)C4CCCC4)CCCN2C3)cc1 (stereo not drawn)	x	0	x	x	x	-5
CC(=O)Nc1ccc(NC(=O)COC(=O)CCc2nc3ccccc3s2)cc1	-9	0	0	3	-2	-4
O=C(CCc1ccccc1)N[C@H]1[C@H](OC(=O)c2cccnc2)CCC[C@@]12C(=O)N(Cc1ccccc1)c1ccccc12	x	-1	x	x	x	-4
COc1ccc(-c2nnc(NC(=O)C3CCCO3)s2)cc1 (stereo not drawn)	-52	2	1	-2	-2	3
CN(CCCC1CCCC1)C(=O)CCc1nnc(-c2ccccc2)o1	-70	1	5.4*	0	1	4
Cc1ccc(-c2noc(CCC(=O)NCC3CCCO3)n2)cc1 (stereo not drawn)	15	0	1	3	-6	-1
CSc1n[nH]c(=O)n1C1CCCCC1	10	0	6.0*	0	4	1
COc1cc(C(=O)NC2CCN(C)CC2)ccc1Nc1ncc2c(n1)N(C1CCCCC1)CCC(=O)N2C	-2	-2	-1	x	x	-1
